Experimental data: ChEMBL document CHEMBL1129041, “Design of orally active dual inhibitors of neutral endopeptidase and angiotensin-converting enzyme with long duration of action” (J Med Chem, 1996)

Target: T1, Neprilysin (Mus musculus) (UniProt Q61391)
T1 sequence (whole entry): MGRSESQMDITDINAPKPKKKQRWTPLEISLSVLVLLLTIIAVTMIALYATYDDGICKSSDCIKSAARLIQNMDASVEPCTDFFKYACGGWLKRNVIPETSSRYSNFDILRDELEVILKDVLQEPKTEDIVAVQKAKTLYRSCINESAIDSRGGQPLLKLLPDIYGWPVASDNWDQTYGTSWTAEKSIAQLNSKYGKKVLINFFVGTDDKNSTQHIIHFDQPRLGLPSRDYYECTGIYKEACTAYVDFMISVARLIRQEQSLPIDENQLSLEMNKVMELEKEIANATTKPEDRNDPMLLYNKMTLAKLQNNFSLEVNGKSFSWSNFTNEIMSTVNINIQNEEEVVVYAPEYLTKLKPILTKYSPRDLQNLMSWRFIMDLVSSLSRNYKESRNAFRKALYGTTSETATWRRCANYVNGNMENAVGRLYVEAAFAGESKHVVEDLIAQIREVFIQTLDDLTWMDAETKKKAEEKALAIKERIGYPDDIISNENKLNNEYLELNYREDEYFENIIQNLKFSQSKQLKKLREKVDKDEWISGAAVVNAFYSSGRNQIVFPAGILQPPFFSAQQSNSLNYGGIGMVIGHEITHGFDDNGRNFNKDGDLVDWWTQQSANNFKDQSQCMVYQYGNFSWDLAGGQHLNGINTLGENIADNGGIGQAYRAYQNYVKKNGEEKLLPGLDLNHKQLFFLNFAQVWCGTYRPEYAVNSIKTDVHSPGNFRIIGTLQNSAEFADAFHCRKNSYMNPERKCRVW
Assay: In vivo percent inhibition activity against kidney Neutral endopeptidase 2 hr after oral administration of a dose of 2.6 x 10e-5 mol/kg
Assay type: organism-based
In short: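 Mice given a single oral dose in 10% ethanol/10% cremophor/80% water; kidneys taken 2 h later and homogenized at 4 °C in 50 mM Tris-HCl pH 7.4. Membrane fraction (100000g) preincubated 5 min at 25 °C with bestatin and captopril, then incubated 10 min with [3H]-D-Ala2-Leu-enkephalin (2 × 10^-8 M). [3H]Tyr-D-Ala-Gly counted; blanks contained 10^-5 M retrothiorphan.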

- inhibition: 44%
SMILES: Cc1ccccc1C1CC[C@@H](C(=O)O)N1C(=O)CNC(=O)[C@@H](S)Cc1ccc(O)cc1 (single isomer, unassigned)
